In ChEMBL document CHEMBL1821706, “Unprecedented citrinin trimer tricitinol B functions as a novel topoisomerase IIα inhibitor” (J Med Chem, 2011):

Columns and labels:
HCT-116 = assay: Cytotoxicity against human HCT116 cells after 72 hrs by SRB assay; format: functional, cell-based; settings: HCT-116, 72 h
How it was run: (§1)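 Adherent human tumour lines were seeded and exposed in triplicate to graded compound concentrations at 37 °C for 72 h. Growth was read by sulforhodamine B staining. IC50 (50% growth inhibition) was obtained by the Logit method from at least three independent experiments and reported as mean ± SD.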

HL-60 = assay: Cytotoxicity against human HL60 cells after 72 hrs by MTT assay; format: functional, cell-based; settings: HL-60, 72 h
How it was run: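 Cells were treated in triplicate with graded concentrations for 72 h at 37 °C and read by MTT. IC50 is the concentration giving 50% growth inhibition, derived by the Logit method from at least three independent experiments and given as mean ± SD.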

KB [1] = assay: Cytotoxicity against human KB cells after 72 hrs by SRB assay; format: functional, cell-based; how it was run: as §1
KB [2] = assay: Cytotoxicity against vincristine-resistant human KB cells over expressing P-glycoprotein after 72 hrs by SRB assay; format: functional, cell-based; how it was run: as §1
KB [3] = assay: Drug resistance index, ratio of IC50 for vincristine-resistant human KB cells to IC50 for human KB cells; format: functional

SMILES	IC50 (HCT-116) [µM]	IC50 (HL-60) [µM]	IC50 (KB [1]) [µM]	IC50 (KB [2]) [µM]	Ratio IC50 (KB [3])
CC1=C2C(=CO[C@H](C)[C@H]2C)C(O)=C(C(=O)O)C1=O [CITRININ]	> 10	> 10	> 10	–	–
Cc1c(O)cc(O)c2c1[C@H](C)[C@@H](C)OC2 [DECARBOXYDIHYDROCITRININ]	> 10	> 10	> 10	–	–
Cc1c2c(c3oc4cc(=O)c(C)c5c-4c(c3c1O)O[C@H](C)[C@H]5C)O[C@H](C)[C@H]2C [DICITRININ A]	> 10	> 10	> 10	–	–
COC1O[C@H](C)[C@@H](C)c2c(C)c(O)c3c(c21)Oc1cc(O)c(C)c2c1[C@H]3O[C@H](C)[C@H]2C (stereo partly drawn) [DICITRINOL A]	4.54	5.98	5.05	–	–
COC1O[C@H](C)[C@@H](C)c2c(C)c3c(c(O)c21)[C@@H]1O[C@H](C)[C@@H](C)c2c(C)c(O)cc(c21)O3 (stereo partly drawn) [DICITRINOL B]	5.8	6.06	5.15	–	–
Cc1c(O)c(C(=O)O)c(O)c2c1[C@H](C)[C@@H](C)OC2=O [DIHYDROCITRINONE]	> 10	> 10	> 10	–	–
Cc1c2c(c3oc4cc(=O)c(C)c5c-4c(c3c1O)O[C@H](C)[C@H]5C)CO[C@H](C)[C@H]2C [OXODICITRINOL A]	> 10	8.91	> 10	–	–
Cc1c(O)c2c(c3c1[C@H](C)[C@@H](C)O3)Oc1cc(O)c(C)c3c1[C@H]2O[C@H](C)[C@H]3C [PENICITRINOL A]	> 10	> 10	> 10	–	–
CO[C@@]12O[C@H](C)[C@@H](C)C1=C(C)C(=O)C1=C2Oc2cc(O)c(C)c3c2[C@H]1O[C@H](C)[C@H]3C [PENICITRINOL B]	> 10	> 10	> 10	–	–
CO[C@@]12O[C@H](C)[C@@H](C)C1=C(C)C1=C(C2=O)[C@@H]2O[C@H](C)[C@@H](C)c3c(C)c(O)cc(c32)O1 [PENICITRINOL F]	> 10	> 10	> 10	–	–
CO[C@@]12Oc3cc(O)c(C)c([C@H](C)[C@@H](C)O)c3C=C1C(=O)C(C)=C1[C@H](C)[C@@H](C)O[C@]12O [PENICITRINOL G]	> 10	> 10	> 10	–	–
CC1=C2[C@H](C)[C@@H](C)O[C@@]2(O)[C@]2(O)Oc3cc(O)c(C)c([C@H](C)[C@@H](C)O)c3C=C2C1=O [PENICITRINOL H]	> 10	> 10	> 10	–	–
Cc1oc2c(c1C)c(C)c(O)c1c3c4c(c(C)c(=O)cc-4oc12)[C@H](C)[C@@H](C)O3 [PENICITRINONE B]	> 10	> 10	> 10	–	–
Cc1c(O)cc(O)cc1[C@H](C)[C@@H](C)O [PHENOL A]	> 10	> 10	> 10	–	–
CO[C@H]1O[C@H](C)[C@@H](C)c2c(C)c(O)c3c(c21)Oc1c([C@H]2O[C@H](C)[C@@H](C)c4c(C)c(O)cc(O)c42)c(O)c(C)c2c1[C@H]3O[C@H](C)[C@H]2C [TRICITRINOL A]	8.57	8.17	> 10	–	–
CC[C@]1(O)C[C@H]2CN(CCc3c([nH]c4ccccc34)[C@@](C(=O)OC)(c3cc4c(cc3OC)N(C=O)[C@H]3[C@@](O)(C(=O)OC)[C@H](OC(C)=O)[C@]5(CC)C=CCN6CC[C@]43[C@@H]65)C2)C1 [VINCRISTINE]	–	–	0.02	1.29	55.97
